Measured values of several laboratories.
Target: Death-associated protein kinase 3 (DAPK3, Homo sapiens, UniProt O43293)

Compound | test | conditions | remaining binding
Nc1ncc2c(n1)-c1c([nH]c3ccc(C#CC4CC4)cc13)CCCC2 | binding, competition with immobilised ligand | 1 µM | 100%
Cc1cnc(Nc2ccc(C(=O)N3CCC(N4CCCC4)CC3)cc2)nc1-c1cc2ccccc2s1 | binding, competition with immobilised ligand | 1 µM | 3.4%
O=C(NCC1CCOCC1)c1n[nH]cc1NC(=O)c1c(F)cccc1F | binding, competition with immobilised ligand | 1 µM | 94%
CN(CCCC(F)(F)F)c1nccc(-c2cnn3ncccc23)n1 | binding | 1 µM | 90%
CCCCN(CCCC)C(=O)CN1C[C@@H](c2cc(OC)c3c(c2)OCO3)[C@H](C(=O)O)[C@H]1CC(C)(C)CCC | cell-free assay, competition with immobilised ligand | 1 µM | 100%
CCN1CCN(Cc2ccc(C(=O)Nc3ccc(C)c(Oc4ccc5c(c4)CC(=O)N5)c3)cc2C(F)(F)F)CC1 | binding, competition with immobilised ligand | 1 µM | 100%
CS(=O)(=O)N1CCCC(NC(=O)[C@H](CCC2CCCCC2)NC(=O)c2ccc(CNC(=O)c3cnc4ccccn34)cc2)C1 (stereo partly shown) | cell-free assay, competition with immobilised ligand | 0.1 µM | 90%
N[C@H]1CCN(c2nccc(-c3cnn4ncccc34)n2)C1 | binding | 1 µM | 100%
c1cncc(-c2cccc(Nc3nccc(NC4CCCCC4)n3)c2)c1 | binding, competition with immobilised ligand | 10 µM | 85%
CS(=O)(=O)c1cc(C2(NC(=O)c3cncc4c3cnn4-c3ccc(F)cc3)CC2)ccn1 | cell-free assay, competition with immobilised ligand | 1 µM | 98%
C[C@@H]1CCN(c2nccc(-c3cnn4ncccc34)n2)C1 | binding | 1 µM | 69%
CNC(=O)[C@@H]1CC[C@@H](n2c(-c3ccc4cnccc4c3)nc3ccc(C(=O)NCc4cccc(C(N)=O)c4)cc32)C1 | binding, competition with immobilised ligand | 1 µM | 100%
Cc1c(NC(=O)c2cc(C(N)=O)nc3cc(F)ccc23)c(C(F)(F)F)nn1Cc1ccc(C#N)cc1 | cell-free assay, competition with immobilised ligand | 1 µM | 89%
O=C(c1ccc(Nc2ncc(Cl)c(-c3cc4ccccc4s3)n2)cc1)N1CCC(N2CCCC2)CC1 | binding, competition with immobilised ligand | 1 µM | 11%
CC(C)(O)c1cncc(-c2nc3ccc(F)cc3n2C2CC2)c1 | cell-free assay, competition with immobilised ligand | 1 µM | 100%
O=C(c1ccc(Nc2nccc(-c3cc4ccccc4s3)n2)cc1)N1CCC(N2CCCC2)CC1 | binding, competition with immobilised ligand | 1 µM | 11%
COc1ccnn2ncc(-c3ccnc(N(C)C)n3)c12 | binding | 1 µM | 72%
COc1ncc2cc3ccccc3nc2c1C#N | cell-free assay, competition with immobilised ligand | 5 µM | 98%
O=C1NC(c2ccccn2)Sc2ccccc21 (stereo not shown) | cell-free assay, competition with immobilised ligand | 1 µM | 0%
c1cnn2ncc(-c3ccnc(N4CCC45COC5)n3)c2c1 | binding | 1 µM | 73%
CC(=O)Nc1c(C(C)=O)c(=O)n(C)c2nc(-c3ccc(Cl)cc3Cl)c(-c3ccc(Cl)cc3)cc12 | cell-free assay, competition with immobilised ligand | 1 µM | 100%
CN(C)c1ncc(F)c(-c2cnn3ncccc23)n1 | binding | 1 µM | 63%
